# Granule exo inh – LAMP-1 surface exposure blockers, TALL-104 cells – cell-based, flow cytometry, MLPCN library, primary screen | TALL-104 LAMP-1 surface exposure; cells stimulated with thapsigargin and PMA | inhibition, % at 10 µM | 0.66% of 360,000 active | AID 651702, 2012;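 active means inhibition above about 55%, limit read from the data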
# T cell modulator – modulators of CD8 T cell-vesicle binding, primary screen, mouse 2C CD8+ T cells, flow cytometry. 2C CD8+ T cell-vesicle binding; stronger effect = lower value. response (vesicle binding), % at 7 µM. 0.068% of 330,000 active. AID 2052, 2009;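 active means response, share of CD8 T cells binding vesicles, and their 90th percentile fluorescence all below set limits, cut at about 80% in these data, passing the limit was not always enough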;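 further: values below 100% mean blocked vesicle binding to the CD8+ T cells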
#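 Also added: QL9-peptide-loaded Drosophila micro-vesicles bearing Ld, ICAM-1 and B7-1; Test system: purified 2C TCR transgenic mouse naive CD8+ T cells; Measured by: cytometric PE anti-B7-1 and Alexa647 anti-CD8 signals after 1% paraformaldehyde fixation; Timing: binding step 1.5 h, 37 °C, antibody labelling 20 min, ice.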
# V-ATPase pH – regulators of yeast V-ATPase proton pumping, primary screen, pHLuorin cytosolic pH fluorescence; response, % at 10 µM; S. cerevisiae; AID 504577, 2011; 0.37% of 350,000 active; in the data active means response mostly above about 7.3%, no sharp cut-off; inactive means mostly below about 5.4%; further: actives read high
# B2AR ag – beta2AR agonists driving receptor internalization, primary screen, cell-based, FAP fluorogen, flow cytometry; 0.43% of 340,000 active; AID 504454, 2011; response, % (test concentration not listed); Am2.2-beta2AR cells;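 active means response above a set limit, near 3 SD of response in nonfluorescent compounds, cut at about 42% in these data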
# Target sequence (P07550 whole entry, looked up): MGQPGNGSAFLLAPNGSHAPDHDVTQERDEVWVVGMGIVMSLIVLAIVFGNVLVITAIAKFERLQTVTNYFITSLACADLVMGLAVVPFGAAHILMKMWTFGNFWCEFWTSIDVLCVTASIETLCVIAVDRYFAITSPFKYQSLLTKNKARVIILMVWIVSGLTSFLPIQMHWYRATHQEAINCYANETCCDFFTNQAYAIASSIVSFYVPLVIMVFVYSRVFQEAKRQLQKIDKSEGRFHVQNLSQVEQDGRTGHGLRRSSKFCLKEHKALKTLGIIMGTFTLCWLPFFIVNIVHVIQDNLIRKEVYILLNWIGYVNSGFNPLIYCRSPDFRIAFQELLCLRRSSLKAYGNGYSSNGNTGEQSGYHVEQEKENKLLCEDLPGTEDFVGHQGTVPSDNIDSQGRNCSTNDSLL
# MPTP inh – mitochondrial permeability transition pore inhibitors, primary screen, biochemical, isolated mouse mitochondria, absorbance. 1.4% of 360,000 active. Ca2+ swelling absorbance, 30 min. AID 602449, 2012. inhibition, % at 10 µM;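 active means inhibition of 50% or more, scaled per plate between neutral and stimulator controls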;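 further: 0% = DMSO wells given calcium and 100% = 1 mM EGTA wells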
# rCAG binder – binders of r(CAG) RNA repeats, primary screen, biochemical, fluorescence; inhibition, % at 3 µM; AID 651821, 2012; r(CAG) RNA repeat, TO-PRO-1 dye displacement fluorescence; 1.3% of 370,000 active;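 active means inhibition above the plate cutoff, the mean of all test compounds on that plate plus 3 SD, cut at about 35% in these data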;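 further: 0% = DMSO alone and 100% = 100 µM mitoxantrone as full dye displacement; higher means more dye released from RNA so lower well fluorescence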
# rCAG bind conf – small molecules binding CAG repeat RNA – biochemical, fluorescence, confirmation. shares compounds with rCAG binder. r(CAG) RNA repeat, TO-PRO-1 dye displacement fluorescence. inhibition, % at 3 µM. 70% of 4,300 active. AID 652065, 2013;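 active means inhibition above a per-plate cutoff, the mean inhibition of sample wells plus 3 SD, cut at about 35% in these data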;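 further: loss of TO-PRO-1 fluorescence as compound displaces dye from 1x1 AA loop RNA; 0% = DMSO only wells and 100% = 100 µM mitoxantrone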
# dCAG dye counter – displacement of TO-PRO-1 from CAG DNA duplex, counter-screen for rCAG RNA repeat binder project, biochemical, fluorescence, TO-PRO-1 dye, d(CAG) DNA oligo | 94% of 4,300 active | shares compounds with rCAG binder | d(CAG) DNA oligo TO-PRO-1 dye displacement | inhibition, % at 3 µM;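 active means inhibition above its plate's cutoff, the mean test-well inhibition plus 3 SD, cut at about 4.8% in these data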;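 further: 0% = DNA dye mix with DMSO and 100% = 100 µM mitoxantrone; hits displace the dye from DNA and so lower well fluorescence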
# DNA CAG DR – inhibitors of DNA CAG/GTC TO-PRO-1 complex, dose response, counter-screen for rCAG RNA repeat binder project, biochemical, fluorescence, TO-PRO-1 dye; IC50, µM; shares compounds with rCAG binder; 20% of 250 active; DNA CAG/GTC duplex TO-PRO-1 dye displacement fluorescence; in the data active means IC50 below about 10 µM
# Starred values were filed as active, the others as inactive; i = inactive; . = no result given. Hits are enriched below; roughly 3.8% of the tested compounds scored in any of these assays.
SMILES,Granule exo inh,T cell modulator,V-ATPase pH,B2AR ag,MPTP inh,rCAG binder,rCAG bind conf,dCAG dye counter,others
CCOC(=O)COc1ccc2nsnc2c1,-3,257,1,1,-2,4,.,.,
Cc1ccccc1C(=O)Nc1cccc(C(=O)Nc2ccccc2C(=O)O)c1,-3,175,-3,0,1,36*,23,3,
Cc1cc(NS(=O)(=O)c2ccc(NC(=O)CSc3nnc(-c4ccco4)n3-c3ccc(Cl)cc3)cc2)nc(C)n1,.,.,.,.,.,46*,33,12*,
COc1ccc2[nH]c(C(=O)O)c(NC(=O)c3cc(OC)c(OC)c(OC)c3)c2c1,-9,175,-3,-10,-1,29,.,.,
NS(=O)(=O)c1cccc(NC(=O)CSc2nc3nc(-c4cccs4)cc(C(F)(F)F)c3c(=O)[nH]2)c1,-1,299,0,-11,-1,50*,77*,45*,
Cc1ccc(C(=O)NCCN2C3=NC[C@H](Cc4ccc(O)cc4)N3C[C@H]2Cc2ccc(O)cc2)cc1Br,-2,737,4,-3,-1,16,.,.,
CC(C)C[C@H]1COc2cccc(F)c2S(=O)(=O)N1Cc1cn(Cc2ccc(C(F)(F)F)cc2)nn1,.,.,.,.,.,0,.,.,
Cc1cc2oc(C(=O)Nc3ccc(S(=O)(=O)Nc4nccs4)cc3)cc(=O)c2cc1Cl,-1,184,-2,-4,5,77*,87*,48*,
O=C(CC(=O)c1ccccc1)Nc1ccc([N+](=O)[O-])cc1,0,.,1,5,38,14,.,.,
COc1cccc(CNC(=S)OC2CCC23CCC(c2ccccc2)CC3)c1 (stereo not drawn),.,.,.,.,.,7,.,.,
Cc1sc2ncn(-n3c(C)ccc3C)c(=O)c2c1C,-5,56,1,5,1,2,.,.,
COc1ccc(-c2[nH]ncc2CN2CCC(c3ccncc3)CC2)cc1F,0,243,2,-11,0,-3,.,.,
C[C@H]1CN(S(=O)(=O)C(C)(C)C)[C@@H](CCO)/C1=C\c1ccccc1,.,.,.,.,.,2,.,.,
N#CC1=C(N)SC(N)=C(C#N)C1c1c(Cl)cccc1Cl,31,231,-4,15,6,10,.,.,
CCOc1ccc(C(=O)N[C@H](C(=O)Nc2ccc(S(=O)(=O)Nc3nccs3)cc2)C(C)C)cc1,-5,622,-1,0,0,47*,46*,15*,
O=C(O)c1cc([N+](=O)[O-])cc([N+](=O)[O-])c1N1CCN(c2cccc(C(F)(F)F)c2)CC1,-1,243,9,1,1,41*,27,5.7*,
COc1ccc(/C=C(\NC(=O)c2ccc(OC)cc2)C(=O)Nc2ccccc2C(=O)O)cc1,13,255,-2,-2,0,39*,22,4,
COc1ccc(S(=O)(=O)NC(=O)C2(C)CCN2C(=O)Cc2ccc(C(C)(C)C)cc2)cc1 (stereo not drawn),-4,.,.,.,1,42*,25,4.8*,
CC(=O)c1ccc(OCc2c(-c3ccccc3)nnn2CC(=O)NS(=O)(=O)c2ccc(C)cc2)cc1,1,.,.,.,-1,48*,60*,15*,
COc1cccc(N(C)C(=O)[C@@H](C)[C@@H](O)c2ccc(C(C)=O)cc2)c1,.,.,.,.,.,0,.,.,
Cc1sc2nc(SCC(=O)c3ccc(O)c(O)c3)n(C)c(=O)c2c1C,.,.,.,.,.,49*,50*,25*,
Cc1ccc(-n2nnnc2SCC(=O)NC(C(=O)O)(c2ccccc2)c2ccccc2)cc1C,0,161,-1,-1,1,38*,38*,10*,
Cc1ccccc1S(=O)(=O)N1C(c2ccc(Cl)cc2)CC=C(C(=O)O)C1c1cccc(Cl)c1 (stereo not drawn),-2,.,.,.,0,84*,77*,40*,
CCC(c1nc2ccccc2[nH]1)n1c(C)nc2ccccc21 (stereo not drawn),.,.,.,.,.,2,.,.,
Cc1ccc(C(=O)CCC(=O)Nc2ccc(Cl)c(S(=O)(=O)Nc3cccc(Cl)c3)c2)cc1,2,301,1,6,11,35*,35*,12*,
SMILES,Granule exo inh,T cell modulator,V-ATPase pH,B2AR ag,MPTP inh,rCAG binder,rCAG bind conf,dCAG dye counter,others
CCOC(=O)/C=C(\C)Sc1cc(=O)oc2ccccc12,-1,208,4,-5,2,-3,.,.,
O=C(Nc1ccccc1)Nc1nnc(Cc2ccc(F)cc2)s1,2,226,-3,-10,7,36*,11,12*,
CC1CCC2(CCC(=O)N2CCCO)CC1 (stereo not drawn),.,.,.,.,.,1,.,.,
Cc1ccc(NC(=S)NNC(=O)CSc2nc3sc4c(c3c(=O)n2-c2ccccc2)CCCC4)cc1,.,.,.,.,.,52*,59*,22*,
O=C(CSc1nnc(-c2ccco2)c(-c2ccco2)n1)c1ccccc1,6,147,2,-10,0,75*,57*,26*,
Clc1cccc(-c2nc3ccc(Br)cn3c2Cc2ccccc2)c1,-5,.,.,.,1,50*,13,4,

# Screening results as filed in PubChem BioAssay.
